Results published in ChEMBL document CHEMBL1152987, “Emergence of the quinolone resistance-mediating gene aac(6')-Ib-cr in extended-spectrum-beta-lactamase-producing Klebsiella isolates collected in Slovenia between 2000 and 2005” (2007).

Assays:
Type in all cases: functional
Klebsiella [1] = assay: Antimicrobial activity against extended-spectrum-beta-lactamase-producing Klebsiella transconjugant TK2 isolate expressing quinolone resistance-mediating gene aac(6')-Ib-cr by Etest
In short: (§1)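 Transconjugants came from broth-free matings of Klebsiella donors with E. coli J53 Azr on brain heart infusion agar. Selection was for 24 h at 37°C on LB agar with sodium azide 150 μg/ml plus ampicillin 100, tetracycline 10, trimethoprim 25 or chloramphenicol 30 μg/ml, then replica plating ± ciprofloxacin 0.01 μg/ml. MICs were read by Etest per the manufacturer's instructions.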

Klebsiella [2] = assay: Antimicrobial activity against extended-spectrum-beta-lactamase-producing Klebsiella transconjugant TK24 isolate expressing quinolone resistance-mediating gene aac(6')-Ib-cr by Etest; in short: as §1
Klebsiella [3] = assay: Antimicrobial activity against extended-spectrum-beta-lactamase-producing Klebsiella transconjugant TK3 isolate expressing quinolone resistance-mediating gene aac(6')-Ib-cr by Etest; in short: as §1
Klebsiella [4] = assay: Antimicrobial activity against extended-spectrum-beta-lactamase-producing Klebsiella transconjugant TK22 isolate expressing quinolone resistance-mediating gene aac(6')-Ib-cr by Etest; in short: as §1
Klebsiella [5] = assay: Antimicrobial activity against extended-spectrum-beta-lactamase-producing Klebsiella transconjugant TK11 isolate expressing quinolone resistance-mediating gene aac(6')-Ib-cr by Etest; in short: as §1
Klebsiella [6] = assay: Antimicrobial activity against extended-spectrum-beta-lactamase-producing Klebsiella transconjugant TK18 isolate expressing quinolone resistance-mediating gene aac(6')-Ib-cr by Etest; in short: as §1
Klebsiella [7] = assay: Antimicrobial activity against extended-spectrum-beta-lactamase-producing Klebsiella transconjugant TK5 isolate expressing quinolone resistance-mediating gene aac(6')-Ib-cr by Etest; in short: as §1
Klebsiella [8] = assay: Antimicrobial activity against extended-spectrum-beta-lactamase-producing Klebsiella transconjugant TK20 isolate expressing quinolone resistance-mediating gene aac(6')-Ib-cr by Etest; in short: as §1
Klebsiella [9] = assay: Antimicrobial activity against extended-spectrum-beta-lactamase-producing Klebsiella transconjugant TK13 isolate expressing quinolone resistance-mediating gene aac(6')-Ib-cr by Etest; in short: as §1
Klebsiella [10] = assay: Antimicrobial activity against extended-spectrum-beta-lactamase-producing Klebsiella transconjugant TK7 isolate expressing quinolone resistance-mediating gene aac(6')-Ib-cr by Etest; in short: as §1
Klebsiella [11] = assay: Antimicrobial activity against extended-spectrum-beta-lactamase-producing Klebsiella transconjugant TK19 isolate expressing quinolone resistance-mediating gene aac(6')-Ib-cr by Etest; in short: as §1
Klebsiella [12] = assay: Antimicrobial activity against extended-spectrum-beta-lactamase-producing Klebsiella transconjugant TK25 isolate expressing quinolone resistance-mediating gene aac(6')-Ib-cr by Etest; in short: as §1
Klebsiella [13] = assay: Antimicrobial activity against extended-spectrum-beta-lactamase-producing Klebsiella transconjugant TK4 isolate expressing quinolone resistance-mediating gene aac(6')-Ib-cr by Etest; in short: as §1
Klebsiella [14] = assay: Antimicrobial activity against extended-spectrum-beta-lactamase-producing Klebsiella transconjugant TK10 isolate expressing quinolone resistance-mediating gene aac(6')-Ib-cr by Etest; in short: as §1
Klebsiella [15] = assay: Antimicrobial activity against extended-spectrum-beta-lactamase-producing Klebsiella transconjugant TK15 isolate expressing quinolone resistance-mediating gene aac(6')-Ib-cr by Etest; in short: as §1
Klebsiella [16] = assay: Antimicrobial activity against extended-spectrum-beta-lactamase-producing Klebsiella transconjugant TK16 isolate expressing quinolone resistance-mediating gene aac(6')-Ib-cr by Etest; in short: as §1
Klebsiella [17] = assay: Antimicrobial activity against extended-spectrum-beta-lactamase-producing Klebsiella transconjugant TK12 isolate expressing quinolone resistance-mediating gene aac(6')-Ib-cr by Etest; in short: as §1
Klebsiella [18] = assay: Antimicrobial activity against extended-spectrum-beta-lactamase-producing Klebsiella transconjugant TK21 isolate expressing quinolone resistance-mediating gene aac(6')-Ib-cr by Etest; in short: as §1
Klebsiella [19] = assay: Antimicrobial activity against extended-spectrum-beta-lactamase-producing Klebsiella transconjugant TK1 isolate expressing quinolone resistance-mediating gene aac(6')-Ib-cr by Etest; in short: as §1
Klebsiella [20] = assay: Antimicrobial activity against extended-spectrum-beta-lactamase-producing Klebsiella transconjugant TK8 isolate expressing quinolone resistance-mediating gene aac(6')-Ib-cr by Etest; in short: as §1
Klebsiella [21] = assay: Antimicrobial activity against extended-spectrum-beta-lactamase-producing Klebsiella transconjugant TK23 isolate expressing quinolone resistance-mediating gene aac(6')-Ib-cr by Etest; in short: as §1
Klebsiella [22] = assay: Antimicrobial activity against extended-spectrum-beta-lactamase-producing Klebsiella transconjugant TK9 isolate expressing quinolone resistance-mediating gene aac(6')-Ib-cr by Etest; in short: as §1
Klebsiella [23] = assay: Antimicrobial activity against extended-spectrum-beta-lactamase-producing Klebsiella transconjugant TK17 isolate expressing quinolone resistance-mediating gene aac(6')-Ib-cr by Etest; in short: as §1
Klebsiella [24] = assay: Antimicrobial activity against extended-spectrum-beta-lactamase-producing Klebsiella transconjugant TK6 isolate expressing quinolone resistance-mediating gene aac(6')-Ib-cr by Etest; in short: as §1
Klebsiella [25] = assay: Antimicrobial activity against extended-spectrum-beta-lactamase-producing Klebsiella transconjugant TK14 isolate expressing quinolone resistance-mediating gene aac(6')-Ib-cr by Etest; in short: as §1

Measured: MIC

O=C(O)c1cn(C2CC2)c2cc(N3CCNCC3)c(F)cc2c1=O [CIPROFLOXACIN]
0.125 µg/mL: Klebsiella [1] | Klebsiella [2] | Klebsiella [3] | Klebsiella [4] | Klebsiella [5] | Klebsiella [6] | Klebsiella [7] | Klebsiella [8] | Klebsiella [9] | Klebsiella [10] | Klebsiella [11] | Klebsiella [12] | Klebsiella [13] | Klebsiella [14] | Klebsiella [15] | Klebsiella [16] | Klebsiella [17] | Klebsiella [18] | Klebsiella [19] | Klebsiella [20] | Klebsiella [21] | Klebsiella [22] | Klebsiella [23] | Klebsiella [24] | Klebsiella [25]
